pKi: −log10 of the molar value.
Tests used:
[1] = Selectivity for 5-hydroxytryptamine 1A and sigma receptors; parameters: reference not given here
[2] = biological target: T1, 5-hydroxytryptamine receptor 1A (Rattus norvegicus, UniProt P19327); assay: Displacement of [3H]5-HT from rat hippocampal 5-hydroxytryptamine 1A receptor with 10e-6 M ketanserin; assay type: tissue-based, Hippocampus
T1 sequence (P19327 whole entry): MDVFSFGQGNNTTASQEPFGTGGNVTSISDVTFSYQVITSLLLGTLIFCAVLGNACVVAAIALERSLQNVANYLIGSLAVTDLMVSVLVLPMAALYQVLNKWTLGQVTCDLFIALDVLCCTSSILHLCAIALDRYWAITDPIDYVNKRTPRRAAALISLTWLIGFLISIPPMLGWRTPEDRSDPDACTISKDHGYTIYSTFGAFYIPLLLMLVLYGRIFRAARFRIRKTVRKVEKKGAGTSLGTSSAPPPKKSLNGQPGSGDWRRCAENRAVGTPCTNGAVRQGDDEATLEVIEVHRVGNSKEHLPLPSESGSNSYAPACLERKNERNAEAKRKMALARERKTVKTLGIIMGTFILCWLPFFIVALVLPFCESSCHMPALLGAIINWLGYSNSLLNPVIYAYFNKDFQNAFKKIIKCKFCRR
Summary of the method: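 Rat hippocampal membranes, preincubated 15 min at 37 °C in 50 mM Tris-HCl pH 7.6. Assay buffer was 50 mM Tris-HCl with 4 mM CaCl2, 5.7 mM ascorbic acid and […], pH 7.6. Used 20 nM [3H]5-HT, 15 min at 37 °C, then filtration. IC50 from 2–3 experiments in triplicate (6–9 concentrations); Ki by Cheng–Prusoff.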

[3] = organism: Cavia porcellus; assay: Selectivity for PCP and sigma receptors
[4] = biological target: Sigma non-opioid intracellular receptor 1 (Rattus norvegicus, UniProt Q9R0C9); assay: Inhibitory activity against Sigma opioid receptor type 1 isolated from whole rat membranes using [3H](+)-pentazocine as radioligand.
Summary of the method: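 Membranes came from male Sprague–Dawley rat whole brain minus cerebellum and pons-medulla, in 50 mM Tris-HCl pH 7.8, washed four times. Incubated with [3H]-(+)-pentazocine 120 min at 25 °C, then filtered on polyethylenimine-soaked filters. Nonspecific binding was set with 10 µM haloperidol. IC50 from 2–3 experiments in triplicate (6–9 concentrations); Ki by Cheng–Prusoff.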

Chain of Sigma non-opioid intracellular receptor 1 (Q9R0C9 whole entry): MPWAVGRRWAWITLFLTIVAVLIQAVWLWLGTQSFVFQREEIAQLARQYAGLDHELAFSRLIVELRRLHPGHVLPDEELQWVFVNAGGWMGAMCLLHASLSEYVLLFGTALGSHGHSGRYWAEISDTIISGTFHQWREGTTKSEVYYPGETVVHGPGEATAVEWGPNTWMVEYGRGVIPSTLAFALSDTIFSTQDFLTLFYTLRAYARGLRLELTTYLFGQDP

| Selectivity [1] | pKi [2] | Selectivity [3] | pKi [4] | SMILES |
| --- | --- | --- | --- | --- |
| 0.05 | 7.85 | 8 | – | COc1cccc2c1CCCC2CCCNCCNc1ccccc1 (stereo unspecified) |
| – | 6.67 | – | – | C1=C(CCCN2CCN(Cc3ccccc3)CC2)c2ccccc2CC1 |
| 1 | 7.35 | – | 6.95 | c1ccc2c(c1)CCCC2CCCN1CCN(C2=NCCCC2)CC1 (stereo unspecified) |
| – | 8.44 | – | 7.59 | COc1cccc2c1CCCC2CCCN1CCN(Cc2ccccc2)CC1 (stereo unspecified) |
| > 10 | – | – | – | COc1cccc2c1CCC=C2CCCN1CCN(Cc2ccccc2)CC1 |
| 14 | 6.38 | – | – | COc1ccc2c(c1)C(CCCN1CCN(C3=NCCCC3)CC1)CCC2 (stereo unspecified) |
| – | 8.36 | – | – | COc1cccc2c1CCCC2CCCNCCCc1ccccc1 (stereo unspecified) |
| – | 7.64 | – | – | COc1cccc2c1CCCC2CCCNCCC1CCCc2ccccc21 (stereo unspecified) |
| – | 7.50 | – | – | COc1cccc2c1CCCC2CCCNCCc1ccccc1 (stereo unspecified) |
| – | 7.43 | – | 6.40 | COc1cccc2c1CCCC2CCCCN1CCN(C2=NCCCC2)CC1 (stereo unspecified) |

| SMILES | Selectivity [1] | pKi [2] | Selectivity [3] | pKi [4] |
| --- | --- | --- | --- | --- |
| COc1cccc2c1CCCC2CCCN1CCN(C2CCCCC2)CC1 (stereo unspecified) | – | 7.54 | – | 7.15 |
| COc1ccc2c(c1)C(CCCN1CCNCC1)CCC2 (stereo unspecified) | – | < 5.84 | – | – |
| COc1cccc2c1CCCC2CCCN1CCNCC1 (stereo unspecified) | – | < 5.84 | – | – |

— ChEMBL document CHEMBL1129283, “New sigma and 5-HT1A receptor ligands: omega-(tetralin-1-yl)-n-alkylamine derivatives” (J Med Chem, 1996)
